How the values were obtained:
[1] = target: T1, cGMP-specific 3',5'-cyclic phosphodiesterase (Bos taurus, UniProt Q28156); experiment: Inhibitory activity against phosphodiesterase was determined in vitro using bovine aorta, at 1 uM cGMP for cGMP-PDE.
[2] = target: T2, Phosphodiesterase 1 (Bos taurus, UniProt Q01061+P14100); experiment: Inhibitory activity against phosphodiesterase was determined in vitro using bovine aorta, at 1 uM cGMP in the presence of calcium (10 uM) and calmodulin (15 nM); format: protein assay
Procedure, shortened: (§1)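 Calmodulin-dependent PDE peak taken from DEAE-trisacryl gradient fractions of a 105000g vascular smooth muscle supernatant. Assayed with 1 μM cGMP substrate, CaCl2 and excess bovine brain calmodulin, keeping hydrolysis ≤15%. Drugs in DMSO or DMF, final solvent ≤1%. IC50 from linear regression of % activity vs log concentration, using at least six points. Mean ± SEM of three separate enzyme preparations.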

[3] = target: cAMP phosphodiesterase (Bos taurus); experiment: Inhibitory activity against phosphodiesterase was determined in vitro using bovine aorta, at 1 uM cAMP for cAMP-PDE.
[4] = Inhibition of phosphodiesterase from bovine aorta with 1 uM cGMP calcium (10 uM) and calmodulin (15 nM); set-up: species or system Bos taurus; procedure, shortened: as §1
[5] = target: T1, cGMP-specific 3',5'-cyclic phosphodiesterase; experiment: Inhibition of cGMP-PDE phosphodiesterase from bovine aorta using 1 uM cGMP (insignificant)
[6] = target: T1, cGMP-specific 3',5'-cyclic phosphodiesterase; experiment: Inhibition of cGMP-PDE phosphodiesterase from bovine aorta using 1 uM cGMP
Procedure, shortened: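 Enzyme from the 105000g supernatant, separated on DEAE-trisacryl with a 0–0.4 NaCl gradient; the cGMP-PDE peak was dialysed and stored at −80 °C. Assayed without calcium, with EGTA, at 1 μM cGMP, keeping hydrolysis ≤15%. Drugs were in DMSO or DMF, ≤1% final.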

[7] = target: T2, Phosphodiesterase 1; experiment: Inhibition of phosphodiesterase from bovine aorta with 1 uM cGMP calcium (10 uM) and calmodulin (15 nM) (insignificant); format: protein assay; procedure, shortened: as §1
[8] = target: cAMP phosphodiesterase (Bos taurus); experiment: Inhibitory activity against phosphodiesterase was determined in vitro using bovine aorta, at 1 uM cAMP for cAMP-PDE.; remark: listed apart in the source
[9] = target: T1, cGMP-specific 3',5'-cyclic phosphodiesterase; experiment: Inhibitory activity against phosphodiesterase was determined in vitro using bovine aorta, at 1 uM cGMP for cGMP-PDE;Compound is insignificant.
[10] = target: T2, Phosphodiesterase 1; experiment: Inhibitory activity against […] phosphodiesterase was determined in vitro using bovine aorta, at 1 uM cGMP in the presence of calcium (10 uM) and calmodulin (15 nM); Compound is insignificant.; format: protein assay
[11] = target: cAMP phosphodiesterase (Bos taurus); experiment: Inhibition of cAMP-PDE phosphodiesterase from bovine aorta using 1 uM cAMP (insignificant)

| IC50 [1] [mM] | IC50 [2] | IC50 [3] | IC50 [10] [M] | SMILES | other results |
| --- | --- | --- | --- | --- | --- |
| > 1 | > 0.001 M | > 0.001 M |  | CCCCOc1ccc(C2CNC(=O)C2)cc1OC (centres undefined) |  |
| > 1 | > 0.001 M | 34 µM |  | COc1ccc(C2CNC(=O)C2)cc1OCCCC(=O)N(C)C1CCCCC1 (centres undefined) |  |
| > 1 | > 0.001 M | 22 µM |  | COc1ccc(C2CNC(=O)C2C)cc1OC (centres undefined) |  |
| > 1 | > 0.001 M | 30 µM |  | CCOC(=O)CCCOc1cc(C2CNC(=O)C2)ccc1OC (centres undefined) |  |
| 0.174 | > 0.001 M | 96 µM |  | COc1ccc(C2CNC(=O)C2)cc1OCc1ccccc1 (centres undefined) |  |
| > 1 | > 0.001 M |  |  | C#CCOc1cc(C2CNC(=O)C2)ccc1OC (centres undefined) |  |
| 0.2 | > 0.001 M |  |  | CCC(C)COc1cc(C2CNC(=O)C2)ccc1OC (centres undefined) |  |
|  | > 0.001 M | > 0.001 M |  | CCCCOc1cccc(C2CNC(=O)C2)c1 (centres undefined) | IC50 [6]: > 1000 µM |
| > 1 | > 0.001 M | 13 µM |  | CCCCOc1cc(C2CNC(=O)C2)ccc1OC (centres undefined) |  |
|  |  |  | > 0.001 | COc1ccc(C2CNC(=O)C2C(=O)O)cc1OC (centres undefined) | IC50 [9]: > 1 mM |
|  |  |  | > 0.001 | CCCCOc1cc(C2CN=C(S)C2)ccc1OC (centres undefined) | IC50 [6]: 195 µM; IC50 [8]: 500 µM |
| > 1 | > 0.001 M | 400 µM |  | COc1ccc(C2CNC(=O)C2)cc1OCCCC(=O)O (centres undefined) |  |
|  |  |  | > 0.001 | CCOC(=O)C1C(=O)NCC1c1ccc(OC)c(OC)c1 (centres undefined) | IC50 [8]: 21 µM; IC50 [9]: > 1 mM |
| > 1 | > 0.001 M | 16 µM |  | CCCCNC(=O)CCCOc1cc(C2CNC(=O)C2)ccc1OC (centres undefined) |  |
| > 1 | > 0.001 M | 18 µM |  | COc1ccc(C2CNC(=O)C2)cc1OCC(C)C (centres undefined) |  |
| > 1 | > 0.001 M | 24 µM |  | C=C(C)COc1cc(C2CNC(=O)C2)ccc1OC (centres undefined) |  |
| > 1 | > 0.001 M |  |  | COc1ccc(C2CNC(=O)C2)cc1OC (centres undefined) |  |
| 0.38 | 940 µM |  |  | CCCCOc1cc(CC2CNC(=O)N2)ccc1OC (centres undefined) [RO-201724] |  |

Continued, compound first:

| SMILES | IC50 [1] [mM] | IC50 [2] | IC50 [3] | IC50 [10] [M] | other results |
| --- | --- | --- | --- | --- | --- |
| COc1ccc(C2CNC(=O)C2)cc1O (centres undefined) | > 1 | > 0.001 M | > 0.001 M |  |  |
| COc1ccc(C2CC(=O)N(c3ccccc3)C2)cc1OC (centres undefined) |  |  |  |  | IC50 [4]: 230 µM; IC50 [5]: > 1 mM |
| O=C1CC(c2ccccc2)CN1 (centres undefined) |  | > 0.001 M |  |  | IC50 [6]: > 1000 µM |
| COc1ccc(C2CC(=O)N(C(=O)c3ccccc3)C2)cc1OC (centres undefined) |  |  |  |  | IC50 [7]: > 0.001 M; IC50 [5]: > 1 mM; IC50 [8]: 58 µM |
| COc1ccc(C2CC(=O)N(Cc3ccccc3)C2)cc1OC (centres undefined) |  |  |  | > 0.001 | IC50 [9]: > 1 mM |
| CCCCOc1ccc(C2CNC(=O)C2)cc1 (centres undefined) |  |  |  | > 0.001 | IC50 [11]: > 0.001 M; IC50 [9]: > 1 mM |
| COc1ccc(C2CC(=O)N(C(C)=O)C2)cc1OC (centres undefined) |  |  |  | > 0.001 | IC50 [6]: > 1000 µM; IC50 [8]: 25 µM |
| COc1cc2c(cc1OC)[C@@H]1CNC(=O)[C@@H]1CC2 |  |  |  | > 0.001 | IC50 [8]: 220 µM; IC50 [9]: > 1 mM |
| COc1cc2c(cc1OC)[C@@H]1CNC(=O)[C@H]1CC2 |  |  |  |  | IC50 [7]: > 0.001 M; IC50 [5]: > 1 mM; IC50 [8]: 138 µM |
| COc1ccc(C2CC(=O)N(C)C2)cc1OC (centres undefined) |  |  |  | > 0.001 | IC50 [9]: > 1 mM |
| COc1ccc(C2CCNC2)cc1OC.O=C(O)C(=O)O (centres undefined) |  |  |  | > 0.001 | IC50 [11]: > 0.001 M; IC50 [9]: > 1 mM |
| COc1cc2c(cc1OC)[C@H]1CC(=O)NC1C2 (some centres undefined) |  |  |  | > 0.001 | IC50 [8]: 800 µM; IC50 [9]: > 1 mM |
| COc1ccc(C2CNC(=O)C2)cc1OC1CCCC1 (centres undefined) [ROLIPRAM] |  | 2700 µM |  |  |  |
| COc1cc2c(cc1OC)-c1c/c(=N\c3c(C)cc(C)cc3C)n(C)c(=O)n1CC2 [TREQUINSIN] |  |  |  |  | IC50 [6]: 5 µM; IC50 [4]: 13 µM |
